Sampled rows, rich in hits. Any-hit rate of the full collection: about 2.2%.
PMI act satM6P = human PMI activators, high substrate, primary screen, biochemical, fluorescence intensity, near-saturating mannose 6-phosphate; Mannose-6-phosphate isomerase (Homo sapiens), P34949; activation factor at 20 µM; hit rate 0.34% among 190,000; AID 1216, 2008; coupled PMI enzyme assay, resazurin fluorescence, 20 min; active compounds read high; 1 = untreated enzyme, 0 = substrate-free blank;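 active = activation factor of 2 or more at 20 µM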
Target sequence (P34949 whole entry, looked up): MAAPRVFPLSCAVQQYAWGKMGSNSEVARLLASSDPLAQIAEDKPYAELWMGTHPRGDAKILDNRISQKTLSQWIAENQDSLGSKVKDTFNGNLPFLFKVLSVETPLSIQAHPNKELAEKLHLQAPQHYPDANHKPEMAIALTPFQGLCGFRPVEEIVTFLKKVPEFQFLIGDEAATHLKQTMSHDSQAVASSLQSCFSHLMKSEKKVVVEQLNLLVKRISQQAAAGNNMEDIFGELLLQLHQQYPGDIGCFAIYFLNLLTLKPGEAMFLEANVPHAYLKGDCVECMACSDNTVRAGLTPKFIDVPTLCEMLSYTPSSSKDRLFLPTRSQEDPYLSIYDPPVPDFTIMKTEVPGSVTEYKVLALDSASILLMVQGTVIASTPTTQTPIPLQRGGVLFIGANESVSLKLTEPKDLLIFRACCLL
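Material: human phosphomannose isomerase with PGI, G6PDH, diaphorase coupling enzymes. Quantity: 15 ng/mL PMI. Medium: HEPES pH 7.4 buffer with MgCl2 and Tween-20. Reagent: Near-saturating mannose-6-phosphate, 1.0 mM. Compound: 20 µM single dose. Times: enzyme reaction with compound 20 min at room temperature. Detection: resorufin fluorescence at Ex 544/Em 590 nm.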
Diaph inh CS = diaphorase inhibitors and chemical oxidizers, primary screen, counter-screen for diaphorase-coupled primary assays, biochemical, uHTS, resorufin fluorescence. AID 1217, 2008. hit rate 0.69% among 190,000. inhibition, % at 20 µM. diaphorase resazurin-to-resorufin fluorescence, NADH, 16 min; bacterial (C. kluyveri) enzyme, not human;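 active = primary screen inhibition at 20 µM above a set limit, cut at about 50% in these data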;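 also: plate controls were DMSO with full reaction for no effect and wells lacking NADH for full effect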
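Test system: bacterial diaphorase enzyme (C. kluyveri); Quantity: 0.14 U/mL diaphorase, enzyme working solution; Times: reaction incubation of 16 min at room temperature; Measured by: fluorescence of resorufin formed from resazurin, Ex 544/Em 590 nm; Benchmarks: positive control minus NADH, DMSO neutral control.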
PMI activator = activators of human PMI, primary screen, biochemical, fluorescence intensity, near-Km mannose 6-phosphate; Mannose-6-phosphate isomerase (Homo sapiens), P34949; purified human PMI, coupled resazurin fluorescence, 20 min; active compounds read high; 1 = vehicle control, 0 substrate-free wells; activation factor at 20 µM; hit rate 0.005% among 190,000; AID 1214, 2008;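 active = activation factor of 2 or more at 20 µM, relative to plate controls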
ROMK primary = ROMK potassium channel modulators, primary screen, cell-based, thallium flux, MLSMR library. hit rate 2% among 130,000. ATP-sensitive inward rectifier potassium channel 1 (Homo sapiens), P48048. Tet-inducible ROMK, thallium flux fluorescence; actives lie on both sides. B-score at 10 µM. AID 1918, 2009;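 active = signal ratio slope over the read window, or its plate-corrected B-score, at least 3 SD from the plate mean, either direction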;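 also: B-score of the F/F0 ratio slope over 7 to 12 s after thallium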
Diaph act CS = compounds boosting diaphorase resazurin reduction – biochemical, uHTS, resorufin fluorescence, counter-screen for diaphorase-coupled primary assays, primary screen; AID 1229, 2008; activation factor at 20 µM; Diaphorase/resazurin coupled assay, 16 min; active compounds read high; 1 = vehicle wells, 0 = NADH-free wells; hit rate 0.005% among 190,000;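 active = diaphorase activity raised at least twofold by the compound at 20 µM; inactive = activation factor below 2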
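Measured by – red resorufin fluorescence at 544/590 nm excitation/emission · Test system – Clostridium kluyveri diaphorase, purified enzyme · Incubation – reaction time 16 min, room temperature · Buffer or medium – 50 mM HEPES pH 7.4 with 4.542 mM MgCl2, 0.005% Tween 20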
G6PDH CS = L. mesenteroides G6PDH inhibitors, counter-screen for G6PDH-coupled screening assays, biochemical, Leuconostoc mesenteroides enzyme; Purified L. mesenteroides G6PDH, diaphorase/resazurin coupled fluorescence, 45 min; inhibition, % at 5 µM; hit rate 0.12% among 200,000; AID 1020, 2008; in the data active = inhibition above about 50%
* hit, by the source's call; . = no result given.

SMILES | PMI act satM6P | Diaph inh CS | PMI activator | ROMK primary | Diaph act CS | G6PDH CS
O=C(Nc1ncn[nH]1)c1ccc(Cl)c(S(=O)(=O)Nc2ccc(Cl)cc2)c1 | 2.1* | 13 | 1.6 | . | 0.9 | 3
CC(C)(C)c1ccccc1NC(=O)c1c(O)c2cccc3c2n(c1=O)CC3 | 1.1 | 42 | 0.9 | 0.71 | 0.6 | 13
NC(=O)C1(N2CCCCC2)CCN(C(=S)Nc2ccc(S(N)(=O)=O)cc2)CC1 | 1 | 2 | 1 | 0.05 | 1 | 11
CCOc1ccc(CN2CCC(C(=O)N3CCN(c4ccccc4F)CC3)CC2)cc1OC | 0.9 | 16 | 0.9 | -0.48 | 0.8 | -20
CC(C)(CO)Nc1nc(Cl)nc(NC2CCCCC2)n1 | . | . | . | -0.24 | . | .
Nc1[nH]nc2nc3ccccc3cc12 | 2.2* | 7 | 1.5 | 0.66 | 0.9 | 4
Cc1ccc2nc(NC3=NC(CC(=O)O)C(=O)N3)nc(C)c2c1 (centres undefined) | 1 | 3 | 1 | 1 | 1 | -2
O=C(CSc1nnc2ccc(-c3ccccc3)nn12)NCC1CCCO1 (centres undefined) | 1.1 | 9 | 1 | 0.78 | 0.9 | 1
Cc1ccc(N(C(=O)Cn2nnc3ccccc32)C(C(=O)NC2CCCCC2)c2cn(C)nc2C)cc1 (centres undefined) | 1.1 | -8 | 1 | 1 | 1.1 | 5
O=c1c2cc(Cl)ccc2nc(-c2ccccc2)n1O | 1.3 | -1 | 1.3 | 2.6 | 1 | 20
COc1ccc(NC(=O)CC2Nc3cccc4cccc(c34)NC2=O)cc1 (centres undefined) | 0.7 | 75* | 0.8 | 2.4 | 0.2 | 23
CC(=O)Oc1cc2oc(=O)cc(C)c2cc1OC(C)=O | 0.4 | 52* | 1 | 0.54 | 0.5 | 45
COc1ccc(/C=C/C(=O)Nc2cccc(S(=O)(=O)N3CCCC3)c2)cc1OC | 1 | 8 | 1 | -0.043 | 0.9 | -2
Cc1ccc(-n2c(C)cc(/C=c3/sc4nc5ccccc5n4c3=O)c2C)cc1 | 1.1 | 30 | 0.8 | 0.73 | 0.7 | 3
COc1cccc(-c2nnc(NC(=O)c3ccc(Cl)s3)o2)c1 | 1.4 | -19 | 1.3 | 1.9* | 1.2 | 18
Fc1ccc(OCc2nc3ccccc3s2)cc1 | 0.8 | 4 | 0.9 | 0.091 | 1 | 9
COc1ccccc1/C=C/C(=O)Nc1cccc(C(C)=O)c1 | 1 | 9 | 1 | -2.2 | 0.9 | 5
O=C1OCC(c2ccccc2)=C1c1ccc(S(=O)(=O)N2CCOCC2)s1 | 2* | 26 | 1.3 | -0.13 | 0.7 | -2
Cc1ccc(C(=O)NNC(=S)NC(=O)c2ccc(Cl)cc2Cl)cc1 | 1.2 | 36 | 1.1 | 5.8* | 0.6 | 2
O=C1COc2ccc(C(=O)/C=C/c3ccccc3)cc2N1 | 0.9 | 21 | 0.9 | 0.04 | 0.8 | -6
CCN(CC)C(=O)C1CCCN(c2ccc([N+](=O)[O-])cc2/C=N/NC(=O)c2ccccc2)C1 (centres undefined) | 1.1 | 5 | 1 | 0.027 | 0.9 | 6
CC1=NOC(=O)/C1=C\c1ccc(-c2ccc(Br)cc2)o1 | 1.2 | 7 | 1.1 | -0.75 | 0.9 | 2
O=C(Nc1ccc2c(c1)nc1n2CCN(Cc2ccccc2)C1)NC1CCCCC1 | 1.4 | 17 | 1.2 | . | 0.8 | 26
CCOC(=O)c1cnc2ccc(OCC)cc2c1N1CCN(C)CC1 | 0.9 | 9 | 1 | . | 0.9 | -5
N#Cc1cc2c([nH]c1=S)CCCCCC2 | 2.1* | 14 | 1.3 | . | 0.9 | 4
SMILES | PMI act satM6P | Diaph inh CS | PMI activator | ROMK primary | Diaph act CS | G6PDH CS
CC(=O)OCCN(C)c1cc(SC(C)C)c2nonc2c1[N+](=O)[O-] | 0.8 | 11 | 1 | -0.13 | 0.9 | 14
CC(C)N1CC=C2C(C#N)=C(N)C(C#N)(C#N)[C@H](c3ccoc3)[C@H]2C1 | 0.4 | 62* | 0.6 | . | 0.4 | 15
O=C(O)COc1ccccc1/C=C1\SC(=Nc2ccc(F)cc2)N(c2ccc(F)cc2)C1=O | 1 | 3 | 1 | 0.44 | 1 | 1
Cc1c(Cl)cccc1NS(=O)(=O)c1ccc2c(c1)C1C=CCC1C(c1ccc(C(=O)O)cc1)N2 (centres undefined) | 1.4 | 59* | 1.5 | 0.55 | 0.4 | 19
Cc1cc(-c2nn(-c3ccccc3F)cc2CN2CCC(O)CC2)c(C)s1 | 1 | 0 | 1 | -1.9 | 1 | 13
COn1c2c(c3c4nonc4ccc31)CCCC2 | 0.7 | 34 | 0.6 | . | 0.7 | 47
COCCOC(=O)c1[nH]c2c(c1C)C(=O)CC(c1cccs1)C2 (centres undefined) | 1 | 9 | 1 | 1.1 | 0.9 | -1
O=C(CSC1=N/C(=C/c2ccc(Cl)c(Cl)c2)C(=O)N1c1ccccc1F)NC1CC1 | 1 | 9 | 1 | 0.95 | 0.9 | 1
CC1=CC(C)(C)Nc2ccc(OS(=O)(=O)c3ccc(C)cc3)cc21 | 0.5 | 50* | 0.6 | . | 0.5 | 24
Cn1c(CNc2ccccc2O)nc2ccccc21 | 0.4 | 40 | 0.7 | . | 0.6 | 61*
CCc1ccccc1N/N=C(/C)c1c(O)cc(C)oc1=O | 2.7* | 12 | 1.7 | 0.16 | 0.9 | 7
Cc1ccc(-c2nc3sc(C(N)=O)c(N)c3c3c2CCCC3)cc1 | 2.4* | 18 | 1.6 | -1.8 | 0.8 | 13
COc1ccc(/C(C)=N/Nc2ccc(F)cc2F)c(O)c1 | 2.5* | 16 | 1.7 | 1.7 | 0.8 | 1
Cc1ccsc1/C=C(\C#N)C(=O)Nc1c(C)n(C)n(-c2ccccc2)c1=O | 0.9 | 12 | 0.9 | 0.39 | 0.9 | 29
CCOC(=O)c1c(NC(=O)c2ccco2)n(C2CCCCC2)c2nc3ccccc3nc12 | 0.4 | 69* | 0.5 | . | 0.3 | 38
C/C(=N\Nc1nc2c(s1)CCCC2)c1ccccc1 | 1.8 | 12 | 1.5 | 1.3 | 0.9 | 0
CN1C=C/C(=C\c2cc[n+](C)c3ccccc23)c2ccccc21 | 0.4 | 55* | 0.4 | -0.34 | 0.4 | 60*
Cc1cnccc1CN(C)Cc1cn(C)nc1-c1cccc(Cl)c1 | 1 | 50* | 0.9 | -0.015 | 0.5 | 6
N#Cc1c2nc3ccccc3nc2n2cc(NC(=O)c3ccc(F)cc3)ccc12 | 1.2 | 90* | 0.9 | . | 0.1 | 34
CCC(=O)N1CCN(c2ccccc2NC(=O)c2ccc(-c3cccc([N+](=O)[O-])c3)o2)CC1 | 1 | 19 | 1 | . | 0.8 | -21
